The chains are these.
B1: tRNA (parent)
chain: GUUCCGUUGGCGUAAUGGUAACGCGUCUCCCUCCUAAGGAGAAGACUGCGGGUUCGAGUCCCGUACGGAACG

Here are results for 167 variants from the RNAGym collection of RNA variant scans (doi:10.1126/science.aae0568).

Variants at the floor of the assay were thinned out.

The variants in this data set derive from B1. Nature of the data set: yeast fitness relative to wild type (ratio to wild type); higher = fitter; tRNA-Arg(CCU), competitive growth, 37 C, YPD. The procedure, abridged: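 Genotype frequency changes were the basis for Darwinian fitness relative to wild type. The frequencies came from 100-nucleotide paired-end sequencing of gene amplicons from the start population and each end population of pooled yeast strains with tRNA-Arg(CCU) gene variants at the native locus. Competition ran in YPD at 37°C for 24 hours in six replicates, genotypes needed ≥ 100 starting reads, and estimates < 0.5 were set to 0.5.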
On to U19C U53C, for which the yeast fitness was found to be 0.694.
Regarding U19A C60G A70C, the yeast fitness amounted to 0.502.
In the case of U19C G44C A69U, the yeast fitness is 0.762.
Take G18C U47A: the yeast fitness is 0.553.
As for U19C A37G C49U, the yeast fitness worked out at 0.566.
For the variant U19A C27U A57G, the yeast fitness turned out to be 0.725.
Regarding U19G C29A A45U, the yeast fitness is no more than 0.5.
Turning to U19A A40G C60U U64C, the yeast fitness is 0.705.
For the variant U19G C24A C30U, the yeast fitness was no more than 0.5.
U19C A20C A65U: the yeast fitness turned out to be 0.55.
Take U19C A36U A70U: the yeast fitness is no more than 0.5.
U19C C27U C29G C34A A42C G58A A65G: the yeast fitness was no more than 0.5.
On to U19C C34A, for which the yeast fitness was determined as 0.76.
Then U19C C55A C66A, with no more than 0.5.
Regarding U19G C22U C31U A40U G67A, the yeast fitness is 0.637.
Then U19G A40G C55G A65C, with no more than 0.5.
Regarding U19A U35A A37G A43U A45C, the yeast fitness was no more than 0.5.
G18C U35A A45C G48A: the yeast fitness is no more than 0.5.
Turning to U19C C22U G25C C27G A40C, the yeast fitness amounted to 0.587.
Turning to U19C G38A G41A, the yeast fitness stood at 0.577.
As for U19A C22G A70U, the yeast fitness is 0.509.
Under U19C A20C stands 0.805.
Take U19A U26C C30A G67U: the yeast fitness is no more than 0.5.
Under U19C C27A stands 0.987.
On to U19C G41C, for which the yeast fitness came out at 0.987.
Turning to U19C C22G, the yeast fitness came out at 0.978.
On to U19C U32G C33G, for which the yeast fitness was no more than 0.5.
Turning to U19A C22G G23C C30G C34A C55U, the yeast fitness is no more than 0.5.
On to U19C A45C G48C, for which the yeast fitness was 0.57.
Then U19G A21G, with 1.05; and U19C C30U G51C, with 0.693; and U19C C61U, with 0.925.
As to U19C G48A G50A, the yeast fitness was determined as 0.693.
Take U19C C22G A65U: the yeast fitness stood at 0.547.
U19A C27U G44A: the yeast fitness turned out to be 0.781.
Consider U19A A36G U59A, for which the yeast fitness is no more than 0.5.
Take U19A C24G G25A C46G G52A A65C: the yeast fitness is no more than 0.5.
Under U19C A37U C66G stands no more than 0.5; under U19C C31A G41C, 0.577.
On to U19C C29G U32G C61U C66A, for which the yeast fitness was no more than 0.5.
U19C C31A G50U C62G G63A: the yeast fitness is no more than 0.5.
Regarding U19G A57G, the yeast fitness came out at 0.611.
Consider U19C U32A G67A, for which the yeast fitness amounted to 0.65.
Regarding U19C U26C G44A, the yeast fitness worked out at 0.521.
Under U19C A21U A69U stands 0.691; under U19C A20U C27G G52C, no more than 0.5; under U19G A70U, 1.02.
On to U19G A70C, for which the yeast fitness is 0.999.
With U19G C27G A65C C66G, the yeast fitness was 0.907.
Regarding U19C C29G G44C, the yeast fitness turned out to be 0.505.
As to U19C A20C C24A, the yeast fitness is no more than 0.5.
In the case of U19A G41A A42G G58U G63C, the yeast fitness is no more than 0.5.
As to U19A A37U A43G A57G, the yeast fitness was 0.594.
Turning to U19A A42G U47C, the yeast fitness is no more than 0.5.
Under U19C U28C C46A A70C stands 0.545; under U19A A21C G25C C31G C33U G67A, no more than 0.5.
As for U19G A40C, the yeast fitness was 0.732.
For the variant U19A C24U G38A U54C, the yeast fitness was no more than 0.5.
For the variant U19G A20U U26A G38C A45G C46G G50A G56C, the yeast fitness is no more than 0.5.
Regarding U19C A20C G50C U64C, the yeast fitness is no more than 0.5.
As for U19A C22G, the yeast fitness came out at 0.919.
Under U19A C30G A43C U47C U54C stands no more than 0.5.
Regarding U19C A21U, the yeast fitness turned out to be 0.846.
U19C A21C: the yeast fitness is 1.12.
For the variant U19A G25C C33A A37G G44A, the yeast fitness is no more than 0.5.
Regarding U19A A40C C55A C66A, the yeast fitness was no more than 0.5.
As to U19A G25A A37U A42G C55U, the yeast fitness was no more than 0.5.
For U19C U28C G48C A70C, the yeast fitness is no more than 0.5.
Then U19G C29U, with 0.795.
U19A G25C C33A A37G C55U: the yeast fitness is no more than 0.5.
Turning to U19A C27G A65U, the yeast fitness was no more than 0.5.
For U19C A42U, the yeast fitness turned out to be 1.12.
On to U19G C24G U28C, for which the yeast fitness was 0.681.
As to U19C U26A U32A, the yeast fitness turned out to be 0.541.
As for U19A C24A C31G G68C, the yeast fitness was no more than 0.5.
Then U19A C22U A40U G51C C66U A70G, with no more than 0.5; and G18C U28G A36C G38C, with no more than 0.5; and U19C A45U, with 0.923.
On to U19A G41C A70U, for which the yeast fitness is no more than 0.5.
With G18C G52A A57U A65C, the yeast fitness is no more than 0.5.
Consider U19G C27U A42C, for which the yeast fitness was no more than 0.5.
Under G18C G48A C55A stands no more than 0.5; under U19C A36C U47A G48C U54G A65C, no more than 0.5.
For the variant U19A C60G A69U, the yeast fitness is no more than 0.5.
With U19C G25C G51C C60U G67A, the yeast fitness was 0.545.
For G18C U19C, the yeast fitness came to 0.587.
In the case of U19C A20G G58A, the yeast fitness came out at 0.709.
Regarding U19C U28C C46U, the yeast fitness came to 0.712.
Regarding U19A A36U G50U C61U, the yeast fitness is no more than 0.5.
Under U19C G48C G56A A69C stands 0.642; under U19C C24G A37U U47A A65G C66U, no more than 0.5; under U19A C24G C61U, no more than 0.5.
As to U19C A20C A21U, the yeast fitness is no more than 0.5.
Then U19C A37C A45C C46A, with 0.897.
In the case of U19G A21U C46U C66U, the yeast fitness turned out to be 0.532.
Consider U19G A43C U53C C55G G67C A69C, for which the yeast fitness is no more than 0.5.
For the variant U19C A37G C49U A69C, the yeast fitness worked out at 0.51.
With U19C C24U U64A, the yeast fitness was 0.73.
As for G18C U19G C27U A43U A65U, the yeast fitness is no more than 0.5.
U19A C24A C31G C62U G68C: the yeast fitness turned out to be 0.535.
As for U19G C22U A37G C66U A69U, the yeast fitness worked out at 0.61.
U19C U32C C33G C34U U54A C66U: the yeast fitness is no more than 0.5.
Consider U19C G56A, for which the yeast fitness worked out at 0.91.
U19C A20G G67A A69U: the yeast fitness is no more than 0.5.
Under U19C G48A G58C C61A stands no more than 0.5; under U19A A70C, 1.03; under U19A A70U, 1.03.
Under U19C A45G C62U stands 0.953.
For U19C C29G A40C, the yeast fitness was no more than 0.5.
Consider U19C A43G G44C A45C C66U, for which the yeast fitness worked out at 0.589.
Take U19G A43C: the yeast fitness turned out to be 0.971.
With U19G A43U, the yeast fitness came to 1.04.
Under U19C C24A G58A stands no more than 0.5; under U19A C24G C27U C30A U64A A70C, no more than 0.5.
Consider U19C C29G, for which the yeast fitness amounted to 0.578.
Take U19C C29U: the yeast fitness was 0.948.
Then U19C C49A C55U, with no more than 0.5; and U19C C55U C61A, with no more than 0.5; and U19A C29G C46A G68C, with no more than 0.5.
Take U19C U32C: the yeast fitness is 0.926.
As to U19A C30G A36G C61G, the yeast fitness is no more than 0.5.
With U19A C22G C34U A42G A43G G51A A70U, the yeast fitness was no more than 0.5.
Consider U19A C27U A43U C55U, for which the yeast fitness is no more than 0.5.
Take U19C A65U: the yeast fitness turned out to be 1.07.
Under U19C G39C G41C stands 0.51.
For U19C C30A U47C, the yeast fitness came out at 0.693.
Then U19G C22U C49U C62A, with no more than 0.5.
Turning to G18C G44A C62G, the yeast fitness is no more than 0.5.
For the variant U19G C22G C34U C61G, the yeast fitness is no more than 0.5.
Regarding U19A U28A C60G, the yeast fitness was no more than 0.5.
Take U19C C30G U59C A69U: the yeast fitness was no more than 0.5.
Regarding U19C U32A A37C C55G, the yeast fitness was no more than 0.5.
Turning to U19C G48C, the yeast fitness turned out to be 0.922.
With U19A C27U, the yeast fitness amounted to 1.02.
Under U19C G23C U53C stands 0.562; under U19A A37C C49G, 0.501; under U19A G67U, 0.974.
For U19A G67C, the yeast fitness was found to be 0.74.
In the case of U19A A21G A43C G51C, the yeast fitness is no more than 0.5.
For U19A A42G G67U, the yeast fitness came out at 0.585.
Under G18C U26G C55G stands no more than 0.5; under U19C A20C A43G C46A C55U A57U C61U, 0.592.
On to U19C C29A A37G, for which the yeast fitness is no more than 0.5.
For the variant U19C C60U C62U A69G, the yeast fitness is no more than 0.5.
With U19A C24G G38A G58C C60U C62U C66U, the yeast fitness is no more than 0.5.
As for G18C G63A, the yeast fitness came to 0.535.
Take U19C C34A G50C G56A: the yeast fitness is 0.55.
Take U19A A20G G56A: the yeast fitness amounted to 0.956.
Under U19G C27G stands 0.776.
On to U19A G58A A69U, for which the yeast fitness is 1.2.
U19C C31G A65U: the yeast fitness is 0.596.
With U19C C22A C55G C62U, the yeast fitness is no more than 0.5.
Turning to U19A C31U, the yeast fitness was found to be 0.954.
Consider U19G A43C G63U U64A, for which the yeast fitness was no more than 0.5.
With U19A C29G U54C G58A, the yeast fitness was no more than 0.5.
For the variant U19C C27A A43G, the yeast fitness was determined as 0.606.
For U19C C49A A57C, the yeast fitness amounted to 0.599.
As for U19C C24U A70U, the yeast fitness stood at 0.849.
Regarding U19C C24U A70C, the yeast fitness was determined as 0.755.
For the variant U19A A40G C55G, the yeast fitness is no more than 0.5.
As to G18U U26A C49U G50C, the yeast fitness is no more than 0.5.
Regarding U19C C49A G68C, the yeast fitness was no more than 0.5.
Under U19C A20U C61G C66U A69U stands no more than 0.5; under U19A C22G G23C C30G C34A, 0.519; under U19A G23C C30A A36G C60U, no more than 0.5.
Turning to U19A G25C C33A A37G G68A, the yeast fitness was no more than 0.5.
Turning to G18C U53C C61U, the yeast fitness is no more than 0.5.
